Experimental findings from ChEMBL document CHEMBL1140366, “Novel P1 chain-extended HIV protease inhibitors possessing potent anti-HIV activity and remarkable inverse antiviral resistance profiles” (Bioorg Med Chem Lett, 2005) are described below.

The subject of assay [1] is Human immunodeficiency virus. The assay is described as follows: Inhibitory concentration against protease inhibitor-resistant mutant Human immuno deficiency virus (D545701) was determined in an MT-4 cell line. As to conditions: Human immunodeficiency virus 1, MT4.
Assay [2] deals with Human immunodeficiency virus. As to the kind of experiment: Inhibitory concentration against protease inhibitor-resistant mutant Human immuno deficiency virus (EP13) was determined in an MT-4 cell line. As to conditions: Human immunodeficiency virus 1, MT4.
The subject of assay [3] is Human immunodeficiency virus. The assay is described as follows: Inhibitory concentration against wild type Human immuno deficiency virus (HXB2) was determined in an MT-4 cell line. Format: functional, organism-based. As to conditions: Human immunodeficiency virus 1, MT4.
Assay [4] concerns Canis lupus familiaris. The assay is described as follows: Half life in dogs at 0.5 mg/kg iv dose. It counts as functional, organism-based. Set-up: dose 0.5 mg/kg.
Assay [5] relates to Canis lupus familiaris. As to the kind of experiment: Bioavailability in dog at 0.5 mg/kg dose. It counts as functional, organism-based.
The test system of assay [6] is Rattus norvegicus. As to the kind of experiment: Bioavailability in rats at 1.0 mg/kg iv dose. Format: functional, organism-based.
Assay [7] concerns Rattus norvegicus. The assay is described as follows: Half life in rat was determined at a dose 1.0 mg/kg. Format: functional, organism-based. Also noted: dose 1 mg/kg.
The subject of assay [8] is Canis lupus familiaris. The assay is described as follows: Clearance in dogs at 0.5 mg/kg dose. It counts as functional, organism-based. Set-up: dose 0.5 mg/kg.
Assay [9] deals with Rattus norvegicus. As to the kind of experiment: Clearance in rats at 1.0 mg/kg iv dose. Set-up: dose 1 mg/kg. Format: functional, organism-based.
Assay [10] deals with Canis lupus familiaris. The assay is described as follows: Half life in dogs at 0.5 mg/kg iv dose co-administered with ritonavir 4.0 mg/kg. It counts as functional, organism-based.
The test system of assay [11] is Canis lupus familiaris. The assay is described as follows: Clearance in dogs at 0.5 mg/kg iv dose. It counts as functional, organism-based. Also noted: dose 0.5 mg/kg.
The subject of assay [12] is Canis lupus familiaris. The assay is described as follows: Bioavailability in dog at 0.5 mg/kg dose co-administered with 4.0 mg/kg ritonavir. It counts as functional, organism-based. Summed up:
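Ritonavir-boosted bioavailability was calculated as the oral AUC with co-administered ritonavir divided by the IV AUC without ritonavir.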

Assay [13] has as its system Rattus norvegicus. As to the kind of experiment: Bioavailability of the compound in rat was determined; Dose at 1.0 mg/kg. It counts as functional, organism-based.

Turning to `CC(C)CN(C[C@@H](O)[C@H](Cc1ccc(OCCNS(C)(=O)=O)cc1)NC(=O)O[C@H]1CO[C@H]2OCC[C@H]21)S(=O)(=O)c1ccc2c(c1)OCO2`, the IC50 in [1] was 20 nM; in assay [2] it was 9.1 nM; in assay [3], 62 nM.

Regarding `CC(=O)NCCOc1ccc(C[C@H](NC(=O)O[C@H]2CO[C@H]3OCC[C@H]32)[C@H](O)CN(CC(C)C)S(=O)(=O)c2ccc3c(c2)OCO3)cc1`, the half-inhibitory concentration (IC50) worked out at 53 nM in [1], 52 nM in assay [2] and 140 nM in assay [3].

`CNC(=O)NCCOc1ccc(C[C@H](NC(=O)O[C@H]2CO[C@H]3OCC[C@H]32)[C@H](O)CN(CC(C)C)S(=O)(=O)c2ccc3c(c2)OCO3)cc1`: the figures for the IC50 in assay [1], in [2] and in [3] were 130 nM, 131 nM and 200 nM, respectively.

As to `CC(C)(C)NC(=O)[C@@H]1CN(Cc2cccnc2)CCN1C[C@@H](O)C[C@@H](Cc1ccccc1)C(=O)N[C@H]1c2ccccc2C[C@H]1O` [INDINAVIR], the IC50 in assay [1] was determined as 440 nM; in [2], 330 nM; in assay [3] it was 50 nM.

With `CC(=O)NCCCCOc1ccc(C[C@H](NC(=O)O[C@H]2CO[C@H]3OCC[C@H]32)[C@H](O)CN(CC(C)C)S(=O)(=O)c2ccc3c(c2)OCO3)cc1`, the IC50 in [1] came to 16 nM; in [2], 13 nM; in [3] it was 39 nM.

Take `COC(=O)NCCCOc1ccc(C[C@H](NC(=O)O[C@H]2CO[C@H]3OCC[C@H]32)[C@H](O)CN(CC(C)C)S(=O)(=O)c2ccc3c(c2)OCO3)cc1`: the results for the IC50 in [1], in assay [2] and in assay [3] were 7.1 nM, 2.6 nM and 2.8 nM, respectively. The T1/2 with Canis lupus familiaris [4] amounted to 66 min; in the assay on Rattus norvegicus [7], 12 min. For the same molecule, the bioavailability was 1% with Canis lupus familiaris [5] and 3% in the assay on Rattus norvegicus [6]. Further, the CL (mL.min-1.kg-1) in the assay with Canis lupus familiaris [8] worked out at 0.5; in the assay on Rattus norvegicus [9], 0.717.

On to `CC(C)CN(C[C@@H](O)[C@H](Cc1ccccc1)NC(=O)O[C@H]1CCOC1)S(=O)(=O)c1ccc(N)cc1` [AMPRENAVIR], for which the IC50 is above 1000 nM in assay [1], 440 nM in assay [2] and 130 nM in assay [3].

Consider `COC(=O)NCCCCOc1ccc(C[C@H](NC(=O)O[C@H]2CO[C@H]3OCC[C@H]32)[C@H](O)CN(CC(C)C)S(=O)(=O)c2ccc3c(c2)OCO3)cc1`, for which the half-maximal inhibitory concentration (IC50) came to 6.6 nM in assay [1], 2.6 nM in [2] and 2.6 nM in assay [3].

Turning to `CNC(=O)NCCCCOc1ccc(C[C@H](NC(=O)O[C@H]2CO[C@H]3OCC[C@H]32)[C@H](O)CN(CC(C)C)S(=O)(=O)c2ccc3c(c2)OCO3)cc1`, the values for the half-maximal inhibitory concentration (IC50) in [1], in assay [2] and in assay [3] were 22 nM, 26 nM and 60 nM, respectively.

As to `COC(=O)NCCOc1ccc(C[C@H](NC(=O)O[C@H]2CO[C@H]3OCC[C@H]32)[C@H](O)CN(CC(C)C)S(=O)(=O)c2ccc3c(c2)OCO3)cc1`, the IC50 in [1] amounted to 7.1 nM; in [2], 2.9 nM; in assay [3] it was 3 nM. Moreover, the bioavailability with Canis lupus familiaris [5] amounted to 0%; with Canis lupus familiaris [12], 33%; in the assay with Rattus norvegicus [13], 1%. The results for the T1/2 in the assay with Canis lupus familiaris [10] and with Rattus norvegicus [7] were 36 min and 96 min, respectively. Also, the CL (mL.min-1.kg-1) in the assay with Canis lupus familiaris [11] came to 1.13; in the assay with Rattus norvegicus [9], 0.917.

As for `COC(=O)NCCCCC(C)(C)CN(C[C@@H](O)[C@H](Cc1ccccc1)NC(=O)O[C@H]1CO[C@H]2OCC[C@H]21)S(=O)(=O)c1ccc2c(c1)OCO2`, the figures for the IC50 in assay [1], in assay [2] and in assay [3] were 15 nM, 19 nM and 2.2 nM, respectively.

Consider `CNC(=O)NCCCOc1ccc(C[C@H](NC(=O)O[C@H]2CO[C@H]3OCC[C@H]32)[C@H](O)CN(CC(C)C)S(=O)(=O)c2ccc3c(c2)OCO3)cc1`, for which the figures for the IC50 in assay [1], in assay [2] and in assay [3] were 43 nM, 56 nM and 119 nM, respectively.

For the molecule `CC(C)CN(C[C@@H](O)[C@H](Cc1ccc(OCCCNS(C)(=O)=O)cc1)NC(=O)O[C@H]1CO[C@H]2OCC[C@H]21)S(=O)(=O)c1ccc2c(c1)OCO2`, the IC50 in assay [1] was 21 nM; in assay [2] it was 20 nM; in assay [3], 41 nM.

As for `Cc1c(O)cccc1C(=O)N[C@@H](CSc1ccccc1)[C@H](O)CN1C[C@H]2CCCC[C@H]2C[C@H]1C(=O)NC(C)(C)C` [NELFINAVIR], the half-maximal inhibitory concentration (IC50) in [1] was above 1000 nM; in assay [2] it was 450 nM; in assay [3] it was 320 nM.

As to `CC(C)CN(C[C@@H](O)[C@H](Cc1ccc(OCCN)cc1)NC(=O)O[C@H]1CO[C@H]2OCC[C@H]21)S(=O)(=O)c1ccc2c(c1)OCO2`, the IC50 in assay [1] is 130 nM; in assay [2], 150 nM; in assay [3], 180 nM.

For the molecule `CC(C)CN(C[C@@H](O)[C@H](Cc1ccc(OCCCN)cc1)NC(=O)O[C@H]1CO[C@H]2OCC[C@H]21)S(=O)(=O)c1ccc2c(c1)OCO2`, the concentration for half-maximal inhibition (IC50) in [1] was found to be 65 nM; in assay [2], 50 nM; in assay [3], 67 nM.

In the case of `Cc1cccc(C)c1OCC(=O)N[C@@H](Cc1ccccc1)[C@@H](O)C[C@H](Cc1ccccc1)NC(=O)[C@H](C(C)C)N1CCCNC1=O` [LOPINAVIR], the IC50 is above 1000 nM in assay [1], 400 nM in assay [2] and 40 nM in assay [3].

Consider `CC(C)CN(C[C@@H](O)[C@H](Cc1ccc(OCCCCNS(C)(=O)=O)cc1)NC(=O)O[C@H]1CO[C@H]2OCC[C@H]21)S(=O)(=O)c1ccc2c(c1)OCO2`, for which the IC50 is 9.2 nM in assay [1], 5.9 nM in [2] and 15 nM in assay [3].

Consider `CC(C)CN(C[C@@H](O)[C@H](Cc1ccc(OCCCNC(=O)N(C)C)cc1)NC(=O)O[C@H]1CO[C@H]2OCC[C@H]21)S(=O)(=O)c1ccc2c(c1)OCO2`, for which the IC50 in [1] came to 11 nM; in [2] it was 11 nM; in [3], 25 nM.

With `CC(C)CN(C[C@@H](O)[C@H](Cc1ccc(OCCNC(=O)N(C)C)cc1)NC(=O)O[C@H]1CO[C@H]2OCC[C@H]21)S(=O)(=O)c1ccc2c(c1)OCO2`, the IC50 came to 11 nM in [1], 9.1 nM in assay [2] and 37 nM in assay [3].

As for `CC(C)CN(C[C@@H](O)[C@H](Cc1ccc(OCCCCN)cc1)NC(=O)O[C@H]1CO[C@H]2OCC[C@H]21)S(=O)(=O)c1ccc2c(c1)OCO2`, the IC50 in assay [1] came to 28 nM; in assay [2], 14 nM; in [3], 15 nM.

Consider `CC(C)CN(C[C@@H](O)[C@H](Cc1ccc(OCCCCNC(=O)N(C)C)cc1)NC(=O)O[C@H]1CO[C@H]2OCC[C@H]21)S(=O)(=O)c1ccc2c(c1)OCO2`, for which the IC50 in [1] amounted to 32 nM; in assay [2], 22 nM; in [3], 65 nM.

Regarding `CC(=O)NCCCOc1ccc(C[C@H](NC(=O)O[C@H]2CO[C@H]3OCC[C@H]32)[C@H](O)CN(CC(C)C)S(=O)(=O)c2ccc3c(c2)OCO3)cc1`, the figures for the IC50 in assay [1], in [2] and in assay [3] were 20 nM, 18 nM and 57 nM, respectively.

For the molecule `COC(=O)N[C@H](C(=O)N[C@@H](Cc1ccccc1)[C@@H](O)CN(Cc1ccc(-c2ccccn2)cc1)NC(=O)[C@@H](NC(=O)OC)C(C)(C)C)C(C)(C)C` [ATAZANAVIR], the IC50 was 70 nM in assay [1], 93 nM in assay [2] and 25 nM in assay [3].

The term IC50 denotes the midpoint of a concentration-inhibition curve.
